# Laboratory results reported in PubChem BioAssay.
# Activity calls are given as the source filed them.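 How the source made its calls, unless noted: active means Her2 level under about 52% in both replicate screens, with viability over 70% of control (limit read from the data); inconclusive means Her2 under the limit in one screen only, or viability under 70%; inactive means Her2 level above the set limit.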
# Experiments:
# [1] = Her2 expression decrease, cell viability multiplex – SKBR3 breast tumor cells, AlphaScreen, ATP viability, primary screen (AID 461); details: SKBR3 Her2 protein level, 18-24 h, measured here: SKBR3 viability, ATP luminescence, at 10 µM;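 on Her2 level: lower value means less Her2 protein in the cells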;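 on viability: percent of carrier control wells set as 100% viability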
# [2] = molecular target: Receptor tyrosine-protein kinase erbB-2 (Homo sapiens) (UniProt P04626); experiment: as above; details: 18-24 h, at 10 µM, stronger effect = lower value
# Chain of Receptor tyrosine-protein kinase erbB-2 (Homo sapiens) (P04626 whole entry, looked up): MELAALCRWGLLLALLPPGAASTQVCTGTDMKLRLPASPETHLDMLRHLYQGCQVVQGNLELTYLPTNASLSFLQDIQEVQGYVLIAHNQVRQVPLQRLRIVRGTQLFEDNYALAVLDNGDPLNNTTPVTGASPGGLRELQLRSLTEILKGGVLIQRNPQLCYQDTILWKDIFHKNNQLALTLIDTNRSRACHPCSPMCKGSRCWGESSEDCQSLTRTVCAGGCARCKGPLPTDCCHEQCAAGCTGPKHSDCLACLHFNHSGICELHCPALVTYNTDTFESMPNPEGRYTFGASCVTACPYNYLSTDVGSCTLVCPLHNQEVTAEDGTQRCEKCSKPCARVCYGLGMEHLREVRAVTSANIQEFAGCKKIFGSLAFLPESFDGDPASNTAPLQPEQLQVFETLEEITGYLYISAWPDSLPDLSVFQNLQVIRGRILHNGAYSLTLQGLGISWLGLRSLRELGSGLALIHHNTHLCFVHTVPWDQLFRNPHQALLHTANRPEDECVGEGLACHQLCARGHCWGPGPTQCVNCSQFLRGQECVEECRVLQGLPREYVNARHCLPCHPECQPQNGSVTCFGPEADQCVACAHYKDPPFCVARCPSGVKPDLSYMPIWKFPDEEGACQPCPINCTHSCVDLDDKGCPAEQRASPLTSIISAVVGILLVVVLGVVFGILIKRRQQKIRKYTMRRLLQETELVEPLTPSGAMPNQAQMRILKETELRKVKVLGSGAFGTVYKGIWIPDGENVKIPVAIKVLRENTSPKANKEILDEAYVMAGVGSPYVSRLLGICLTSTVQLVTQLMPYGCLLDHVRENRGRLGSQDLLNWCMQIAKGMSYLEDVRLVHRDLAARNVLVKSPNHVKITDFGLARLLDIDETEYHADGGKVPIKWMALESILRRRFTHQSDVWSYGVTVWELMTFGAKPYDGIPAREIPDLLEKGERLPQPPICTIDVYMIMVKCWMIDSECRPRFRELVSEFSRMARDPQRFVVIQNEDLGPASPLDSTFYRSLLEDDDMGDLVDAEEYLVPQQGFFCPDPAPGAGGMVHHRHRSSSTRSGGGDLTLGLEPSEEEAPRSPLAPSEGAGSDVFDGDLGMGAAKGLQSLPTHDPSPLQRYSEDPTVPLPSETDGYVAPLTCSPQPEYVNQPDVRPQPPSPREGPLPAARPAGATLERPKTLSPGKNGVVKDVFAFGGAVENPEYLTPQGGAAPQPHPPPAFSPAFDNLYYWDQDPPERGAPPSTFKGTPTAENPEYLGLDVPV
# [3] = reduced viability of SK-BR-3 breast cancer cells – cell-based, 24 h, human, pilot screen (AID 572;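 active means viability at or below 10% of carrier control in both of two separate runs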;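 further: compound exposure lasted between 18 and 24 h rather than exactly 24 h; 100% = carrier-treated control wells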); details: SK-BR-3 viability, CellTiter-Glo luminescence, at 10 µM, stronger effect = lower value
# [4] = HUVEC growth inhibition – cell-based, human, primary screen (AID 575;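 active means viability at or below 30% in both replicate assays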;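 further: 100% = median of untreated cell wells with 0.1% DMSO on each plate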); details: HUVEC proliferation, CellTiter-Glo luminescence, 72 h; at 10 µM; stronger effect = lower value
# Summary of the method: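 Test system: primary human umbilical vein endothelial cells; medium: endothelial basal medium with 2% FBS plus growth supplements; dosing: 10 µM compound only; times: 72 h treatment at 37 °C; signal: CTG luminescence; read-out: % viability relative to median vehicle-well signal on each plate; control set: vehicle and MePR control wells; plate: 384-well, collagen-coated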
# [5] = H69AR cell proliferation blockers – human, duplicate replicates, primary screen (AID 580;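 active means viability at or under a set limit in both replicates, limit being median viability minus 3 SD, cut at about 48% in these data, passing the limit was not always enough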;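 further: 100% = mean luminescence of untreated wells and 0% = no signal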); details: H69AR lung tumor cells viability, ATP luminescence, 72 h; at 10 µM; stronger effect = lower value
# [6] = MRP1 drug-resistance reversers in H69AR cells – cell-based, doxorubicin co-treatment, pilot screen (AID 601;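 active means viability loss from added drug above about 55%, and viability with drug at most 40%, in both replicates, limit read from the data, passing the limit was not always enough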); details: CellTiter-Glo, 72 h, at 10 µM; for differential viability (reversal): stronger effect = higher value
# [7] = yeast transport mutant growth inhibition pilot in 384-well plates, post-Golgi transport modulator project (AID 636; in the data active means inhibition above about 31%); details: absorbance 615 nm, about 18 h, stronger effect = higher value
# [8] = growth suppression of yeast trafficking mutant, preliminary HTS, modulators of trafficking downstream of Golgi apparatus project, 1536-format plate, OD 615 nm (AID 637; in the data active means inhibition above about 30%); details: yeast transport mutant growth, absorbance 615 nm, 18 h; stronger effect = higher value
# [9] = H69AR cells + 2 uM doxorubicin, measured here: viability with 2 uM doxorubicin, stronger effect = lower value
# [10] = H69AR cells, compound alone cytotoxicity
Compound,viability [1] [%],Her2 level [2],viability [3],viability [4],viability [5],differential viability (reversal) ([6]; H69AR cells + 2 uM doxorubicin),"viability [6, 9] [%]","viability [6, 10] [%]",inhibition [7],inhibition [8]
COc1ccc(-c2noc(CN(C(=O)C(C)(C)C)C(C)C)n2)cc1,96,102% (inactive),96% (inactive),102% (inactive),109% (inactive),17.6% (inactive),91.3,109,-4.61% (inactive),-6.83% (inactive)
CCc1ccc(N2CC(C(=O)OCC(=O)Nc3cc(C)on3)CC2=O)cc1 (stereo not given),94,92% (inactive),94% (inactive),107% (inactive),110% (inactive),11.1% (inactive),99.2,110,0.9% (inactive),-3.83% (inactive)
N#C/C(C(=O)N1CCOCC1)=C1/SC(Cc2ccccc2)C(=O)N1c1ccccc1 (stereo not given),92,90.5% (inactive),92% (inactive),99.4% (inactive),98.4% (inactive),-3.21% (inactive),102,98.4,-3.55% (inactive),-4.91% (inactive)
CCN(CC)S(=O)(=O)c1cccc2c(N(C)C)cccc12,99.5,112% (inactive),99.5% (inactive),107% (inactive),93.3% (inactive),4.14% (inactive),89.2,93.3,-4.93% (inactive),-4.52% (inactive)
CCC(=O)N1CCc2cc(S(=O)(=O)CCC(=O)Nc3c(C)n(C)n(-c4ccccc4)c3=O)ccc21,96,104% (inactive),96% (inactive),89.8% (inactive),94% (inactive),6.7% (inactive),87.3,94,-2.93% (inactive),-10.7% (inactive)
CCC(c1nnc(SCC(=O)NCC2CCCO2)n1Cc1ccccc1)N(C)C (stereo not given),98.5,98% (inactive),98.5% (inactive),96.8% (inactive),89.2% (inactive),5.86% (inactive),83.3,89.2,-7.47% (inactive),-1.61% (inactive)
CN1CCCN(C(=O)c2cc(=O)[nH]c3ccccc23)c2nc3ccccc3nc21,114,90% (inactive),114% (inactive),84.2% (inactive),79.9% (inactive),0.575% (inactive),79.3,79.9,-4.93% (inactive),-2.79% (inactive)
Cn1c(Cc2csc(N)n2)nnc1SCC(=O)NCc1ccccc1,93,99.5% (inactive),93% (inactive),114% (inactive),100% (inactive),-11.2% (inactive),111,100,0.39% (inactive),-4.52% (inactive)
Cn1c(C(=O)N2CCN(C(=O)c3ccco3)CC2)cc2c(=O)n3ccccc3nc21,100,104% (inactive),100% (inactive),82.3% (inactive),82.6% (inactive),-0.835% (inactive),83.4,82.6,0.26% (inactive),-0.98% (inactive)
O=C(CN1C(=O)CCSc2ccccc21)Nc1ccc(F)cc1,94,112% (inactive),94% (inactive),97.6% (inactive),98.5% (inactive),1.06% (inactive),97.5,98.5,3.29% (inactive),0.16% (inactive)
COc1ccccc1OCC(=O)Nc1ccc(S(=O)(=O)Nc2nc(C)cc(C)n2)cc1,90.5,184% (inactive),90.5% (inactive),98.7% (inactive),96.3% (inactive),7.8% (inactive),88.5,96.3,-3.59% (inactive),-5.5% (inactive)
CCOC(=O)c1c(NC(=O)CSc2nc3c(c(=O)n(C)c(=O)n3C)n2C(C)C)sc(C)c1C,106,94% (inactive),106% (inactive),91.4% (inactive),89.9% (inactive),-2.12% (inactive),92.1,89.9,-0.53% (inactive),-3.23% (inactive)
O=C(Nc1ccccc1N1CCOCC1)c1ccc2ccccc2n1,90,83.5% (inactive),90% (inactive),67.4% (inactive),79.4% (inactive),-12.4% (inactive),91.9,79.4,-4.74% (inactive),-2% (inactive)
COC(=O)c1cnc2c(C(F)(F)F)cccc2c1OC,104,106% (inactive),104% (inactive),97.6% (inactive),98.4% (inactive),11.6% (inactive),86.8,98.4,-5.33% (inactive),-1.31% (inactive)
C=CCN1C(=O)/C(=C2\SC(N3CCOCC3)=NC2=O)c2cc(Br)ccc21,82.5,84.5% (inactive),82.5% (inactive),86.1% (inactive),83.1% (inactive),-4.46% (inactive),87.5,83.1,-1.32% (inactive),-2.55% (inactive)
COc1ccc(N2CCN(C(=O)CSc3nnc4n3C(C)(C)Cc3ccccc3-4)CC2)cc1,96,100% (inactive),96% (inactive),84.3% (inactive),88.7% (inactive),-4.46% (inactive),93.1,88.7,-5.79% (inactive),-1.61% (inactive)

Compound,viability [1] [%],Her2 level [2],viability [3],viability [4],viability [5],differential viability (reversal) ([6]; H69AR cells + 2 uM doxorubicin),"viability [6, 9] [%]","viability [6, 10] [%]",inhibition [7],inhibition [8]
CCCC(=O)OCCn1c(Br)nc2c1c(=O)[nH]c(=O)n2C,98.5,86.5% (inactive),98.5% (inactive),89.4% (inactive),93.5% (inactive),5.21% (inactive),88.2,93.5,-1.47% (inactive),1.45% (inactive)
COc1ccc(C)cc1NS(=O)(=O)c1ccc(NS(=O)(=O)c2ccc(NC(C)=O)cc2)cc1,128,104% (inactive),128% (inactive),94.9% (inactive),93.5% (inactive),4.67% (inactive),88.9,93.5,-6.67% (inactive),1.29% (inactive)
CCOC(=O)N1CCN(C(=O)COc2ccc(S(=O)(=O)NC3CCCCC3)cc2C)CC1,112,110% (inactive),112% (inactive),80.9% (inactive),98.9% (inactive),0.31% (inactive),98.5,98.9,-0.4% (inactive),-1.31% (inactive)
O=C(NCc1ccccc1)N1CCn2c(nc3ccccc32)C1,93.5,91.5% (inactive),93.5% (inactive),90.2% (inactive),92.9% (inactive),14.2% (inactive),78.7,92.9,-3.73% (inactive),1.15% (inactive)
CC(=O)N1CCC2(CC1)CC(=O)c1cc(OCC(=O)NCc3ccco3)ccc1O2,106,112% (inactive),106% (inactive),106% (inactive),83.5% (inactive),-4.33% (inactive),87.9,83.5,0.92% (inactive),-3.17% (inactive)
CC1(C)CC(=O)C2=C(C1)OC(N)=C(C#N)C2C1CC=CCC1 (stereo not given),108,93% (inactive),108% (inactive),91.4% (inactive),81.6% (inactive),12.5% (inactive),69.1,81.6,-7.53% (inactive),-2.22% (inactive)
Cc1ccc(Nc2nc(N)nc(CN3CCCCCC3)n2)cc1,79.5,73.5% (inactive),79.5% (inactive),65.7% (inactive),78.4% (inactive),-10.4% (inactive),88.8,78.4,-1.69% (inactive),2.83% (inactive)
COc1ccccc1C(=O)Nc1ccc(N2CCN(S(C)(=O)=O)CC2)cc1,99.5,106% (inactive),99.5% (inactive),144% (inactive),97.2% (inactive),12.7% (inactive),84.5,97.2,-1.89% (inactive),-4% (inactive)
Cc1ccc(S(=O)(=O)N(C)Cc2cc3ccccc3[nH]c2=O)cc1,114,86.5% (inactive),114% (inactive),111% (inactive),91.5% (inactive),3.6% (inactive),87.9,91.5,0.26% (inactive),-6.91% (inactive)
O=C(Nc1cccnc1)Nc1ccc2c(c1)OCO2,102,74% (inactive),102% (inactive),78.1% (inactive),82.7% (inactive),12.9% (inactive),69.8,82.7,-2.24% (inactive),6.03% (inactive)
CCOc1ccc2nc(NC(=O)CSc3nnnn3C3CCCCC3)sc2c1,92,108% (inactive),92% (inactive),59.7% (inactive),63.5% (inactive),4.67% (inactive),58.8,63.5,9.08% (inactive),-0.33% (inactive)
COc1ccccc1CN1C(=S)SC(C)(C)C1NO (stereo not given),100,93.5% (inactive),100% (inactive),73.8% (inactive),98.3% (inactive),8.72% (inactive),89.6,98.3,-3.73% (inactive),2.42% (inactive)
CSc1nc(C)cc(OCC(=O)N2CCOCC2)n1,130,112% (inactive),130% (inactive),99.2% (inactive),92.7% (inactive),2.54% (inactive),90.2,92.7,-4.81% (inactive),5% (inactive)
COc1ccc(C2C(C#N)=C(N)OC3=C2C(=O)CC(C)C3)c(OC)c1OC (stereo not given),102,134% (inactive),102% (inactive),101% (inactive),100% (inactive),3.42% (inactive),96.6,100,2.86% (inactive),-4.83% (inactive)
CC1=C(C(=O)NCc2ccco2)C2(CCC(C)CC2)OC1=O (stereo not given),89.5,100% (inactive),89.5% (inactive),94% (inactive),84% (inactive),-0.86% (inactive),84.8,84,-4% (inactive),-5.74% (inactive)
